According to ChEMBL document CHEMBL4715744, “Concise synthesis of carbazole-1,4-quinones and evaluation of their antiproliferative activity against HCT-116 and HL-60 cells” (Eur J Med Chem, 2016):

Assays:
[1] = system: HCT-116; assay: Cytotoxicity against human HCT-116 cells assessed as reduction in cell viability incubated for 48 hrs by MTT assay; format: functional, cell-based; settings: HCT-116, 48 h
Summary of the method: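 Antiproliferative test on HCT-116 colon tumour cells, read out by MTT; activity expressed as IC50.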

[2] = system: HL-60; assay: Cytotoxicity against human HL-60 cells assessed as reduction in cell viability incubated for 48 hrs by WST-1 assay; format: functional, cell-based; settings: HL-60, 48 h
Summary of the method: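 HL-60 promyelocytic leukaemia cells, with proliferation read out by WST-1; activity expressed as IC50.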

Row | Structure (SMILES) | IC50 [1] [nM] | IC50 [2] [nM]
1 | O=C1C=CC(=O)c2c1[nH]c1ccccc21 | 763 | 1000
2 | CC1=CC(=O)c2[nH]c3ccc(C(F)(F)F)cc3c2C1=O | 921 | 1130
3 | CC1=CC(=O)c2[nH]c3ccc(F)cc3c2C1=O | 2700 | 4400
4 | COc1cc2[nH]c3c(c2cc1OC)C(=O)C(C)=CC3=O | 4090 | 8950
5 | CC1=CC(=O)c2[nH]c3cc(Cl)ccc3c2C1=O | 895 | > 10000
6 | COCn1c2c(c3ccccc31)C(=O)C=C(C)C2=O | > 10000 | > 10000
7 | COc1cc(OC)c2c3c([nH]c2c1)C(=O)C=C(C)C3=O | > 10000 | 7260
8 | COCn1c2c(c3ccccc31)C(=O)C=CC2=O | 1310 | 1380
9 | CC1=CC(=O)c2[nH]c3cc([N+](=O)[O-])ccc3c2C1=O | 1370 | 1580
10 | COc1cc(OC)c2[nH]c3c(c2c1)C(=O)C(C)=CC3=O | 3600 | 3820
11 | CC1=CC(=O)c2[nH]c3cc(C)ccc3c2C1=O | 1000 | 6930
12 | COc1ccc(OC)c2c3c([nH]c12)C(=O)C=C(C)C3=O | 1840 | 2270
13 | CC1=CC(=O)c2[nH]c3ccc([N+](=O)[O-])cc3c2C1=O | 569 | 1030
14 | CC1=CC(=O)c2[nH]c3cc(F)ccc3c2C1=O | 1000 | 1470
15 | COc1ccc2[nH]c3c(c2c1OC)C(=O)C(C)=CC3=O | > 10000 | > 10000
16 | CC1=CC(=O)c2[nH]c3cc4ccccc4cc3c2C1=O | > 10000 | 5270
17 | CC1=CC(=O)c2[nH]c3cc(C(F)(F)F)ccc3c2C1=O | > 10000 | 6020
18 | COCn1c2c(c3ccccc31)C(=O)C(C)=CC2=O | 6490 | 3920
19 | CC1=CC(=O)c2[nH]c3ccc4ccccc4c3c2C1=O | > 10000 | > 10000
20 | CC1=CC(=O)c2[nH]c3ccc(C)cc3c2C1=O | 2030 | > 10000
21 | COc1ccc2[nH]c3c(c2c1)C(=O)C(C)=CC3=O | 1600 | 3410
22 | COc1ccc2c3c([nH]c2c1)C(=O)C=C(C)C3=O | 992 | 1750
23 | CC1=CC(=O)c2[nH]c3ccc(Cl)cc3c2C1=O | 2210 | 1280
24 | CC1=CC(=O)c2[nH]c3ccccc3c2C1=O [MURRAYAQUINONE A] | 3720 | 3020
